Measured values published in ChEMBL document CHEMBL2375290, “Nonclassical antifolates, part 3: synthesis, biological evaluation and molecular modeling study of some new 2-heteroarylthio-quinazolin-4-ones” (Eur J Med Chem, 2013).
Converted amounts (≈) assume the structure as drawn.

Legend:
MDA-MB-435 = test: Cytotoxicity against human MDA-MB-435 cells at 10 uM after 48 hrs by coulter counter analysis; format: functional; settings: MDA-MB-435, 48 h, read-out: GI
MDA-MB-231 = test: Cytotoxicity against human MDA-MB-231 cells at 10 uM after 48 hrs by coulter counter analysis; format: functional; settings: MDA-MB-231, 48 h, read-out: GI
RXF 393 = test: Cytotoxicity against human RXF393 cells at 10 uM after 48 hrs by coulter counter analysis; format: functional; settings: RXF 393, 48 h, read-out: GI
A549 = test: Cytotoxicity against human A549/ATCC cells at 10 uM after 48 hrs by coulter counter analysis; format: functional; settings: A549, 48 h, read-out: GI
[1] = Cytotoxicity against human EKVX cells at 10 uM after 48 hrs by coulter counter analysis; format: functional; settings: read-out: GI
Staphylococcus aureus [2] = test: Antimicrobial activity against Staphylococcus aureus after 24 hrs by micro-dilution susceptibility method; format: functional
Method in brief: (§1)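 Broth microdilution in Müller-Hinton broth against S. aureus IFO 3060, B. subtilis IFO 3007, E. coli IFO 3301 and P. aeruginosa IFO 3448. These are the same standard strains used in the disc-diffusion primary screen. Compounds were solubilized in DMSO. MIC recorded as the minimal inhibitory concentration.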

SNB-75 = test: Cytotoxicity against human SNB75 cells at 10 uM after 48 hrs by coulter counter analysis; format: functional; settings: SNB-75, 48 h, read-out: GI
Hs-578T = test: Cytotoxicity against human Hs578T cells at 10 uM after 48 hrs by coulter counter analysis; format: functional; settings: read-out: GI
Micrococcus luteus = test: Antimicrobial activity against Micrococcus luteus at 200 ug after 24 hrs by agar disc diffusion method; format: functional; settings: read-out: DIZ
NCI-H522 = test: Cytotoxicity against human NCI-H522 cells at 10 uM after 48 hrs by coulter counter analysis; format: functional; settings: NCI-H522, 48 h, read-out: GI
MCF7 = test: Cytotoxicity against human MCF7 cells at 10 uM after 48 hrs by coulter counter analysis; format: functional; settings: MCF7, 48 h, read-out: GI
RPMI-8226 = test: Cytotoxicity against human RPMI8226 cells at 10 uM after 48 hrs by coulter counter analysis; format: functional; settings: RPMI-8226, 48 h, read-out: GI
SN12C = test: Cytotoxicity against human SN12C cells at 10 uM after 48 hrs by coulter counter analysis; format: functional; settings: read-out: GI
CCRF-CEM = test: Cytotoxicity against human CCRF-CEM cells at 10 uM after 48 hrs by coulter counter analysis; format: functional; settings: read-out: GI
A498 = test: Cytotoxicity against human A498 cells at 10 uM after 48 hrs by coulter counter analysis; format: functional; settings: A498, 48 h, read-out: GI
PC-3 = test: Cytotoxicity against human PC3 cells at 10 uM after 48 hrs by coulter counter analysis; format: functional; settings: PC-3, 48 h, read-out: GI
T47D = test: Cytotoxicity against human T47D cells at 10 uM after 48 hrs by coulter counter analysis; format: functional; settings: read-out: GI
LOX IMVI = test: Cytotoxicity against human LOXIMVI cells at 10 uM after 48 hrs by coulter counter analysis; format: functional; settings: read-out: GI
Bacillus subtilis [3] = test: Antimicrobial activity against Bacillus subtilis after 24 hrs by micro-dilution susceptibility method; format: functional; method in brief: as §1
SR = test: Cytotoxicity against human SR cells at 10 uM after 48 hrs by coulter counter analysis; format: functional; settings: read-out: GI
CAKI-1 = test: Cytotoxicity against human Caki1 cells at 10 uM after 48 hrs by coulter counter analysis; format: functional; settings: CAKI-1, 48 h, read-out: GI
Pseudomonas aeruginosa = test: Antimicrobial activity against Pseudomonas aeruginosa at 200 ug after 24 hrs by agar disc diffusion method; format: functional; settings: read-out: DIZ
IGROV-1 = test: Cytotoxicity against human IGROV1 cells at 10 uM after 48 hrs by coulter counter analysis; format: functional; settings: IGROV-1, 48 h, read-out: GI
HL-60(TB) = test: Cytotoxicity against human HL-60(TB) cells at 10 uM after 48 hrs by coulter counter analysis; format: functional; settings: HL-60, 48 h, read-out: GI
Escherichia coli [4] = test: Antimicrobial activity against Escherichia coli after 24 hrs by micro-dilution susceptibility method
MOLT-4 = test: Cytotoxicity against human MOLT4 cells at 10 uM after 48 hrs by coulter counter analysis; format: functional; settings: MOLT-4, 48 h, read-out: GI
NCI-H23 = test: Cytotoxicity against human NCI-H23 cells at 10 uM after 48 hrs by coulter counter analysis; format: functional; settings: NCI-H23, 48 h, read-out: GI
Staphylococcus aureus [5] = test: Antimicrobial activity against Staphylococcus aureus at 200 ug after 24 hrs by agar disc diffusion method; format: functional; settings: read-out: DIZ
Bacillus subtilis [6] = test: Antimicrobial activity against Bacillus subtilis at 200 ug after 24 hrs by agar disc diffusion method; format: functional; settings: read-out: DIZ
Dihydrofolate reductase = molecular target: T1, Dihydrofolate reductase (Bos taurus, UniProt P00376); test: Inhibition of bovine DHFR after 2 mins by spectrophotometry
T1 sequence (P00376 whole entry): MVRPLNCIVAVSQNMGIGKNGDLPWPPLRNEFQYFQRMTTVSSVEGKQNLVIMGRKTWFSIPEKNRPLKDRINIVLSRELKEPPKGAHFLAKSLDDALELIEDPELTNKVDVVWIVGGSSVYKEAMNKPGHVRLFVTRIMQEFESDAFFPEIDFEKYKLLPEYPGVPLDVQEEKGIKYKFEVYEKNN

SK-MEL-5 = test: Cytotoxicity against human SK-MEL-5 cells at 10 uM after 48 hrs by coulter counter analysis; format: functional; settings: SK-MEL-5, 48 h, read-out: GI
UO-31 = test: Cytotoxicity against human UO31 cells at 10 uM after 48 hrs by coulter counter analysis; format: functional; settings: UO-31, 48 h, read-out: GI
SF-295 = test: Cytotoxicity against human SF295 cells at 10 uM after 48 hrs by coulter counter analysis; format: functional; settings: SF-295, 48 h, read-out: GI
SNB-19 = test: Cytotoxicity against human SNB19 cells at 10 uM after 48 hrs by coulter counter analysis; format: functional; settings: SNB-19, 48 h, read-out: GI
OVCAR-4 = test: Cytotoxicity against human OVCAR4 cells at 10 uM after 48 hrs by coulter counter analysis; format: functional; settings: OVCAR-4, 48 h, read-out: GI
Malme-3M = test: Cytotoxicity against human MALME-3M cells at 10 uM after 48 hrs by coulter counter analysis; format: functional; settings: read-out: GI
[7] = Cytotoxicity against human NCI-ADR-RES cells at 10 uM after 48 hrs by coulter counter analysis; format: functional; settings: read-out: GI
Escherichia coli [8] = test: Antimicrobial activity against Escherichia coli at 200 ug after 24 hrs by agar disc diffusion method; format: functional; settings: read-out: DIZ
UACC-62 = test: Cytotoxicity against human UACC62 cells at 10 uM after 48 hrs by coulter counter analysis; format: functional; settings: UACC-62, 48 h, read-out: GI
NCI-H226 = test: Cytotoxicity against human NCI-H226 cells at 10 uM after 48 hrs by coulter counter analysis; format: functional; settings: NCI-H226, 48 h, read-out: GI

Compound	inhibition of growth at 10 µM (MDA-MB-435) [%]	inhibition of growth at 10 µM (MDA-MB-231) [%]	inhibition of growth at 10 µM (RXF 393) [%]	inhibition of growth at 10 µM (A549) [%]	inhibition of growth at 10 µM [1] [%]	MIC (Staphylococcus aureus [2]) [µg/mL]	inhibition of growth at 10 µM (SNB-75) [%]	inhibition of growth at 10 µM (Hs-578T) [%]	zone of inhibition at 200 µg/disc (Micrococcus luteus) [mm]	inhibition of growth at 10 µM (NCI-H522) [%]	inhibition of growth at 10 µM (MCF7) [%]	inhibition of growth at 10 µM (RPMI-8226) [%]	inhibition of growth at 10 µM (SN12C) [%]	inhibition of growth at 10 µM (CCRF-CEM) [%]	MIC (Bacillus subtilis [3]) [µg/mL]	zone of inhibition at 200 µg/disc (Pseudomonas aeruginosa) [mm]	zone of inhibition at 200 µg/disc (Staphylococcus aureus [5]) [mm]	zone of inhibition at 200 µg/disc (Bacillus subtilis [6]) [mm]	IC50 (Dihydrofolate reductase) [µM]	zone of inhibition at 200 µg/disc (Escherichia coli [8]) [mm]	also measured
COc1cc2nc(Sc3ncccc3C(=O)O)n(Cc3ccccc3)c(=O)c2cc1OC	< 10	< 10	< 10	< 10	23.1	4 (≈ 8.9 µM)	< 10	< 10	15	17.3	13.5	12.5	< 10	< 10	2 (≈ 4.45 µM)	12	22	26	5	18	inhibition of growth at 10 µM (A498): < 10%; inhibition of growth at 10 µM (PC-3): < 10%; inhibition of growth at 10 µM (T47D): < 10%; inhibition of growth at 10 µM (LOX IMVI): < 10%; inhibition of growth at 10 µM (SR): 29.8%; inhibition of growth at 10 µM (CAKI-1): 15.9%; inhibition of growth at 10 µM (IGROV-1): < 10%; inhibition of growth at 10 µM (HL-60(TB)): 13.2%; MIC (Escherichia coli [4]): 4 µg/mL (≈ 8.9 µM); inhibition of growth at 10 µM (MOLT-4): 13.8%; inhibition of growth at 10 µM (NCI-H23): < 10%; inhibition of growth at 10 µM (SK-MEL-5): < 10%; inhibition of growth at 10 µM (UO-31): 14.6%; inhibition of growth at 10 µM (SF-295): < 10%; inhibition of growth at 10 µM (SNB-19): < 10%; inhibition of growth at 10 µM (OVCAR-4): 14.3%; inhibition of growth at 10 µM (Malme-3M): < 10%; inhibition of growth at 10 µM [7]: < 10%; inhibition of growth at 10 µM (UACC-62): 11.6%; inhibition of growth at 10 µM (NCI-H226): 14%
COc1cc2nc(Sc3cc([N+](=O)[O-])ccc3C(=O)O)n(-c3ccccc3)c(=O)c2cc1OC	–	–	–	–	–	8 (≈ 16.7 µM)	–	–	8	–	–	–	–	–	4 (≈ 8.34 µM)	8	18	20	10	22	MIC (Escherichia coli [4]): 2 µg/mL (≈ 4.17 µM)
Cc1ccc2nc(Sc3ncccc3C(=O)O)n(-c3ccccc3)c(=O)c2c1	< 10	< 10	< 10	< 10	< 10	4 (≈ 10.3 µM)	< 10	< 10	14	< 10	< 10	10.4	< 10	< 10	4 (≈ 10.3 µM)	12	20	22	8	16	inhibition of growth at 10 µM (A498): < 10%; inhibition of growth at 10 µM (PC-3): 11.7%; inhibition of growth at 10 µM (T47D): < 10%; inhibition of growth at 10 µM (LOX IMVI): < 10%; inhibition of growth at 10 µM (SR): < 10%; inhibition of growth at 10 µM (CAKI-1): 13.1%; inhibition of growth at 10 µM (IGROV-1): < 10%; inhibition of growth at 10 µM (HL-60(TB)): < 10%; inhibition of growth at 10 µM (MOLT-4): < 10%; inhibition of growth at 10 µM (NCI-H23): < 10%; inhibition of growth at 10 µM (SK-MEL-5): < 10%; inhibition of growth at 10 µM (UO-31): 12.1%; inhibition of growth at 10 µM (SF-295): < 10%; inhibition of growth at 10 µM (SNB-19): < 10%; inhibition of growth at 10 µM (OVCAR-4): < 10%; inhibition of growth at 10 µM (Malme-3M): < 10%; inhibition of growth at 10 µM [7]: < 10%; inhibition of growth at 10 µM (UACC-62): < 10%; inhibition of growth at 10 µM (NCI-H226): < 10%
